Compounds with a hit are over-represented: about 2.4% of the library has one in this group of screens.
NPY Y1 blocker = antagonists of human neuropeptide Y receptor Y1; P25929; HEK293-CNG Y1 cells, membrane potential fluorescence; NPY at EC95, then isoproterenol; inhibition, % at 3.6 µM; 200,000 compounds, 1% hits; AID 1040;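 active = inhibition above the campaign mean inhibition of all tested compounds plus 3 SD, cut at about 20% in these data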
Target sequence (P25929 whole entry, looked up): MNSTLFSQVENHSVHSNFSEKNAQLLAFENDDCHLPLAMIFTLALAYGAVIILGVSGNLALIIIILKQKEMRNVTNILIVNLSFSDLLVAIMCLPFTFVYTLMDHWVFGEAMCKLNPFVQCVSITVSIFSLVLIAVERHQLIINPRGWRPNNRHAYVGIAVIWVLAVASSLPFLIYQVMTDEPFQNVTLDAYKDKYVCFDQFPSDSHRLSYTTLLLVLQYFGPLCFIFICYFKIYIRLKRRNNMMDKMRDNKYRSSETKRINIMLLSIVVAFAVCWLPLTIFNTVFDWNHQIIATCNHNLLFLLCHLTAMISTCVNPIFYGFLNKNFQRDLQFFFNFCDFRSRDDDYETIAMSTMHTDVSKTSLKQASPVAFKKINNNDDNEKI
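Material: HEK293 Y1/CNG channel cell line; also added: NPY (25 nM), isoproterenol (1 µM), Ro 20-1724 (25 µM); doses: one concentration, 3.6 µM, in 0.4% DMSO; schedule: compound incubation 1 h at room temperature, readout 45 min post-stimulation; technique: membrane potential fluorescence; measure: fluorescence ratio normalized to % inhibition between controls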
S1P4 antag = antagonists of human S1P4 receptor | O95977 | S1P4-expressing cells, antagonist mode, reporter read-out | inhibition, % at 4.98 µM | 220,000 compounds, 0.26% hits | AID 1510; in the data active = inhibition above about 29%
S1P4 ag = human S1P4 receptor agonism; activation, % at 4.98 µM; AID 1509; 220,000 compounds, 0.35% hits; O95977; S1P4-expressing cell line, agonist reporter assay; in the data active = activation above about 11%
NPY1 pot ag = human NPY-Y1 potentiation or agonism, primary screen | P25929 | NPY-Y1 expressing cells, potentiator/agonist activation | activation, % at 3.6 µM | 220,000 compounds, 0.37% hits | AID 1304; in the data active = activation above about 33%, passing the limit was not always enough;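 note: cells stimulated with NPY at EC10 then isoproterenol at EC100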
NPY-Y2 antag = blocks the human neuropeptide Y Y2 receptor; NPY-Y2 expressing cells, antagonist mode; 140,000 compounds, 0.99% hits; inhibition, % at 2.7 µM; in the data active = inhibition above about 17%
NPY2 pot ag = human NPY-Y2 potentiation or agonism, primary screen; cells expressing NPY-Y2, potentiator/agonist read-out; activation, % at 3.6 µM; 220,000 compounds, 0.45% hits; AID 1359; in the data active = activation above about 27%;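 note: cells stimulated with NPY near EC25 plus isoproterenol at EC100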
S1P4 agonist cf = confirmation of human S1P4 receptor agonists; 740 compounds, 7% hits; S1P4 agonist cell-based reporter assay; activation, % at 4.98 µM; shares compounds with S1P4 ag; AID 1523; in the data active = activation above about 12%
S1P1 ag = human S1P1 agonism as S1P4 agonist counter-screen. activation, % at 4.98 µM. shares compounds with S1P4 ag. AID 1563. 740 compounds, 4% hits. S1P1 agonist cell-based assay, activation; in the data active = activation above about 21%
Each line names hits and unclear results; the compound was inactive in the other large screens (follow-up assays come after a bar, where shown).

COc1cccc(Nc2nc(-c3sc(NC(=O)c4ccco4)nc3C)cs2)c1	S1P4 ag 29 | S1P4 agonist cf inactive | S1P1 ag inactive
C/C(Cn1nc([N+](=O)[O-])cc1C)=N\NC(=O)COc1c(Cl)cc(Cl)cc1Cl	none
CCn1cc(/C=C/C(=O)Nc2c(C)nn(Cc3ccccc3C)c2C)cn1	S1P4 ag 20 | S1P4 agonist cf inactive | S1P1 ag inactive
O=C(Cn1cncn1)NCc1ccc(Cl)cc1	S1P4 ag 13 | S1P4 agonist cf inactive | S1P1 ag inactive
COc1ccc(CNC(=S)NC2CCCC2)cc1	S1P4 ag 11 | S1P4 agonist cf inactive | S1P1 ag inactive
C=CCNC(=O)c1ccc(OC)cc1	S1P4 ag 15 (no result: NPY Y1 blocker, NPY-Y2 antag) | S1P4 agonist cf inactive | S1P1 ag inactive
CCOC(=O)C1=C(C)Nc2nc(C)nn2C1c1ccc(C)cc1 (configuration not stated)	S1P4 ag 13 | S1P4 agonist cf inactive | S1P1 ag inactive
Cc1cc(N2CCC(C)CC2)nc(-c2ccccc2O)n1	none (no result: NPY Y1 blocker, NPY-Y2 antag)
Cc1ccc(N2C(=O)c3ccccc3C2C(=O)c2ccc(O)cc2O)cc1 (configuration not stated)	none
Cn1c(=N)n(CC(O)c2ccco2)c2ccccc21 (configuration not stated)	none
COCCNC(=O)Cn1cc(C(=O)c2ccco2)c2ccccc21	none (no result: NPY-Y2 antag)
CCn1c(=O)c(-c2nc3ccccc3[nH]2)c(O)c2ccccc21	S1P4 ag 35 (no result: NPY-Y2 antag) | S1P4 agonist cf inactive | S1P1 ag inactive
CCOCC(=O)Nc1ccc([N+](=O)[O-])cc1C	none (no result: NPY-Y2 antag)
Cc1cccc(OCC(=O)Nc2nnn(C)n2)c1C	none
COc1ccc(NC(=O)CSc2nc(C)cs2)c(OC)c1	S1P4 ag 74 (no result: NPY-Y2 antag) | S1P4 agonist cf inactive | S1P1 ag inactive
COCCCNC(=S)Nc1cccc2ncccc12	none (no result: NPY-Y2 antag)
COc1ccc(-c2c(C#N)c(N)nc3c2CCc2ccccc2-3)cc1OC	S1P4 ag 14 | S1P4 agonist cf 18 | S1P1 ag inactive
CC(=O)NN1C(=O)c2ccc(Oc3ccc4c(c3)C(=O)N(NC(C)=O)C4=O)cc2C1=O	S1P4 ag 23 (no result: NPY-Y2 antag) | S1P4 agonist cf inactive | S1P1 ag inactive
CC1CCC2(CC1)NC(=O)N(CC(=O)Nc1ccc3c(c1)OCCO3)C2=O (configuration not stated)	none (no result: NPY-Y2 antag)
O=c1oc2c(CN3CCN(CCO)CC3)c(O)ccc2cc1-c1ccccn1	S1P4 ag 14 (no result: NPY Y1 blocker, NPY-Y2 antag) | S1P4 agonist cf inactive | S1P1 ag inactive
CCC(CC)C(=O)Nc1cc(Cl)ccc1C	none (no result: NPY-Y2 antag)
CC(=O)N(CCS(=O)(=O)c1ccc(Cl)cc1)Cc1cccs1	none (no result: NPY Y1 blocker, NPY-Y2 antag)
CCOC(=O)CN(Cc1sccc1C)C(=O)Nc1ccc(OCC)cc1	none
c1coc(Cn2nnnc2CN2CCN(C3CCCC3)CC2)c1	none
COc1ccc(N=c2oc3cc(O)ccc3cc2C(=O)NCC2CCCO2)c(OC)c1 (configuration not stated)	NPY Y1 blocker 30, S1P4 ag 71, NPY-Y2 antag 31 | S1P4 agonist cf inactive | S1P1 ag inactive
COC(=O)C(C)(C)ONC(=O)Nc1ccc(Br)cc1	none
COc1cccc(C(=O)NNC(=O)Cc2cccs2)c1	S1P4 ag 24 (no result: NPY-Y2 antag) | S1P4 agonist cf inactive | S1P1 ag inactive
CCOC(=O)C1=C(C)NC(=O)NC1c1ccc(NC(C)=O)cc1 (configuration not stated)	none
COc1cccc(N2CCN(C(=O)CCNS(=O)(=O)c3ccc4c(c3)c(=O)n(C)c(=O)n4C)CC2)c1	none (no result: NPY-Y2 antag)
Brc1ccc(-c2ccc(/C=N/Nc3nc4ccccc4[nH]3)o2)cc1	S1P4 ag 12 | S1P4 agonist cf inactive | S1P1 ag 24
COCCNC(=S)N1CCc2cc(OC)c(OC)cc2C1COc1cc(C)cc(C)c1 (configuration not stated)	S1P4 ag 18 | S1P4 agonist cf inactive | S1P1 ag inactive
CCNC(=S)N(CCc1ccccc1C)Cc1cc2cc(OC)c(OC)cc2[nH]c1=O	none
Cc1cc(C(=O)OCC(=O)NCc2ccco2)c(C)o1	none (no result: NPY-Y2 antag)
CCC1CCCCN1C(=S)Nc1ccc(OC(F)F)cc1 (configuration not stated)	S1P4 ag 12 | S1P4 agonist cf inactive | S1P1 ag inactive
O=c1c2c3c(sc2nc2sc(CN4CCOCC4)cn12)CCCC3	S1P4 ag 41 | S1P4 agonist cf inactive | S1P1 ag inactive
CCCCC(=O)NC(=S)Nc1nnn(CCC)n1	S1P4 ag 179 (no result: NPY-Y2 antag) | S1P4 agonist cf inactive | S1P1 ag inactive

From PubChem
